Experimental findings from publication PMC5573908 (Diabetes, Obesity & Metabolism, 2017) are described below.

A short description of data set [1]: Multiple-dose pharmacokinetics of semaglutide. It counts as in vivo, human. Summed up:
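Test compound (1.34 mg/mL) was given s.c. once weekly at 0.25 mg for 4 weeks, 0.5 mg for 4 weeks, then 1.0 mg for 4 weeks. Steady-state trough concentrations were taken after 4, 8 and 12 weeks. After a further clinic 1.0 mg dose, steady-state parameters were derived from 0–168 h concentration-time curves.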

For the next data set, the system named is subjects with obesity. Put plainly: Safety and tolerability. The data set is classed as in vivo, human. Summed up:
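Safety was followed through both 12-week periods of randomised crossover s.c. weekly dosing (0.25, 0.5, then 1.0 mg, 4 weeks each) versus matching placebo. Assessments were adverse events, hypoglycaemic events and blood pressure.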

Where [2] appears, read: 12 weeks, once-weekly s.c. escalated to 1.0 mg.

`CC[C@H](C)[C@H](NC(=O)[C@H](Cc1ccccc1)NC(=O)[C@H](CCC(=O)O)NC(=O)[C@H](CCCCNC(=O)COCCOCCNC(=O)COCCOCCNC(=O)CC[C@H](NC(=O)CCCCCCCCCCCCCCCCC(=O)O)C(=O)O)NC(=O)[C@H](C)NC(=O)[C@H](C)NC(=O)[C@H](CCC(N)=O)NC(=O)CNC(=O)[C@H](CCC(=O)O)NC(=O)[C@H](CC(C)C)NC(=O)[C@H](Cc1ccc(O)cc1)NC(=O)[C@H](CO)NC(=O)[C@H](CO)NC(=O)[C@@H](NC(=O)[C@H](CC(=O)O)NC(=O)[C@H](CO)NC(=O)[C@@H](NC(=O)[C@H](Cc1ccccc1)NC(=O)[C@@H](NC(=O)CNC(=O)[C@H](CCC(=O)O)NC(=O)C(C)(C)NC(=O)[C@@H](N)Cc1cnc[nH]1)[C@@H](C)O)[C@@H](C)O)C(C)C)C(=O)N[C@@H](C)C(=O)N[C@@H](Cc1c[nH]c2ccccc12)C(=O)N[C@@H](CC(C)C)C(=O)N[C@H](C(=O)N[C@@H](CCCNC(=N)N)C(=O)NCC(=O)N[C@@H](CCCNC(=N)N)C(=O)NCC(=O)O)C(C)C` [semaglutide]: the “Mean trough value (CV)” value in data set [1] (0.25 mg s.c. once-weekly, after 4 weeks of treatment) is recorded as 4.64 (32.5) nmol/L; in data set [1] (0.5 mg s.c. once-weekly, after 8 weeks of treatment), 10.25 (23.3) nmol/L; in data set [1] (1.0 mg s.c. once-weekly, after 12 weeks of treatment), 19.73 (21.9) nmol/L. Besides, the “Severe or blood glucose-confirmed symptomatic hypoglycaemic events” value in the data set on subjects with obesity (12 weeks) was “No severe or blood glucose‐confirmed symptomatic hypoglycaemic events were reported”. Also, the “Serious AEs” value with subjects with obesity (setting [2]) was “no serious AEs were reported”. The “Severity of AEs” value in the data set on subjects with obesity (setting [2]) is “mild or moderate”. In addition, the “Observed mean changes from baseline in systolic and diastolic blood pressure” value in the data set with subjects with obesity (week 12, either treatment) is given as ≤ 2 mm Hg.
